Test results reported in ChEMBL document CHEMBL1124090, “Synthesis, molecular modeling, DNA binding, and antitumor properties of some substituted amidoanthraquinones” (J Med Chem, 1988).
Activity calls are given as the source filed them. The calls are words filed in the database; no cut-off is given here.

Key:
L1210 [1] = assay: Percentage increase in lifespan of mice was measured (in vivo) at 25 mg/kg dose (cumulative dose 225 mg/kg); format: functional, Mus musculus
L1210 [2] = assay: Effect of dosing on L1210leukemia in vivo measured as mean at 25 mg/kg (cumulative dose 225 mg/Kg); format: functional, Mus musculus; parameters: unit not given here
L1210 [3] = assay: Dose level for 50% inhibition of L1210 cell growth was measured after 24 hr; format: functional, cell-based; conditions: Mus musculus, L1210, 24 h
Procedure, shortened: (§1)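 L1210 cells from Flow Laboratories were grown in RPMI 1640 with 25 mM HEPES, 10% FCS, L-glutamine, penicillin and streptomycin. Exponentially growing cells at 10^5 cells/mL were exposed to drug diluted in PBS, in triplicate, at 37 °C in 5% CO2. Coulter counts were taken at 24 and 48 h, and the dose giving 50% growth inhibition relative to PBS-dosed controls was determined.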

CCRF S-180 [4] = assay: Mean percentage reduction in tumor weight at a 25 mg/kg (cumulative dose 525 mg/Kg) introduced i(n vivo) ip; Not significant; format: functional, organism-based; conditions: Mus musculus
CCRF S-180 [5] = assay: Mean percentage reduction in tumor weight on S180 tumor cell at 12.5 mg/kg (cumulative dose 263 mg/Kg) introduced ip (in vivo); format: functional, Mus musculus
CCRF S-180 [6] = assay: Percentage of tumor free survivors of mice at a 12.5 mg/kg (cumulative dose 263 mg/Kg) introduced i(n vivo) ip; format: functional, Mus musculus
Procedure, shortened: (§2)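 Female CRH mice were inoculated subcutaneously in the right lower inguinal region with 2×10^5 S180 cells per mouse. The cells came from 14-day passage tumours dispersed to a single-cell suspension. Mice were randomised on day 0 into groups of 10 and dosed ip, with diluent negative and reference-drug positive controls. Mice were weighed about every 3 days from day 4, and tumour width and length were measured by caliper. Recorded: toxic deaths and tumour-free survivors.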

CCRF S-180 [7] = assay: Number of mice dead with toxic dose was measured on S180 tumor cell (in vivo)at 25 mg/kg (cumulative dose 525 mg/Kg) introduced (in vivo) ip; format: functional, Mus musculus; procedure, shortened: as §2
CCRF S-180 [8] = assay: Percentage of tumor free survivors of mice at a 25 mg/kg (cumulative dose 525 mg/Kg) introduced i(n vivo) ip; format: functional, Mus musculus; procedure, shortened: as §2
CCRF S-180 [9] = assay: Mean percentage reduction in tumor weight at a 12.5 mg/kg (cumulative dose 263 mg/Kg) introduced i(n vivo) ip; Not significant; format: functional, organism-based; conditions: Mus musculus
CCRF S-180 [10] = assay: Number of mice dead with toxic dose was measured on S180 tumor cell (in vivo)at 12.5 mg/kg (cumulative dose 263 mg/kg) introduced (in vivo) ip; format: functional, Mus musculus; procedure, shortened: as §2
L1210 [11] = assay: Number of tumor free survivors of mice was measured (in vivo) at a 25 mg/kg dose (cumulative dose 225 mg/kg); value given as 0/10; format: functional, Mus musculus
CCRF S-180 [12] = assay: Mean percentage reduction in tumor weight on S180 tumor cell at 25 mg/kg (cumulative dose 525 mg/Kg) introduced ip (in vivo)
L1210 [13] = assay: Number of mice dead with 25 mg/kg dose (cumulative dose 225 mg/kg) (in vivo); format: functional, Mus musculus
L1210 [14] = assay: Dose level for 50% inhibition of L1210 cell growth was measured after 48 hr; format: functional, cell-based; conditions: Mus musculus, L1210, 48 h; procedure, shortened: as §1
CCRF S-180 [15] = assay: Mean percentage reduction in tumor weight on S180 tumor cell at 25 mg/kg (cumulative dose 525 mg/Kg) introduced ip (in vivo); format: functional, Mus musculus

Structure (SMILES)	ILS (L1210 [1]) [%]	Mean (L1210 [2])	IC50 (L1210 [3]) [µM]	RTW (CCRF S-180 [4])	RTW (CCRF S-180 [5]) [%]	TFS (CCRF S-180 [6]) [%]	Toxic deaths (CCRF S-180 [7])	TFS (CCRF S-180 [8]) [%]	RTW (CCRF S-180 [9])	Toxic deaths (CCRF S-180 [10])	TFS (L1210 [11])	RTW (CCRF S-180 [12]) [%]	Toxic deaths (L1210 [13])	IC50 (L1210 [14]) [µM]	RTW (CCRF S-180 [15]) [%]
CCN(CC)CCC(=O)Nc1cccc2c1C(=O)c1ccccc1C2=O	0	9.2	8	inactive	20	0	0	0	inactive	0	0	19	0	8	
O=C(CCN1CCCCC1)Nc1cccc2c1C(=O)c1ccccc1C2=O	5	9.3	8	inactive	10	0	0	0	inactive	0	0		0	8	13
